Results reported in ChEMBL document CHEMBL4152363, “Andrographolide derivative as STAT3 inhibitor that protects acute liver damage in mice” (Bioorg Med Chem, 2018).
Calls of active or inactive are those of the source. No cut-off for these calls is given here.

Key:
HeLa = test: Cytotoxicity against human HeLa cells; assay type: cell-based
Summary of the method: (§1)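 AD-293 or HeLa cells grown in high-glucose DMEM with 10% FBS and 1% penicillin-streptomycin; compound exposure 24 h; cytotoxicity reported as CC10.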

Mus musculus [1] = test: Reduction in SMAD4 mRNA expression level in liver of CCL4-induced acute liver damage in Balb/c mouse at 30 mg/kg, po qd for 7 days measured after 16 hrs post CCL4 challenge by qRT-PCR method; assay type: functional, organism-based
Summary of the method: (§2)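 Mice given 30 mg/kg orally once daily 7 days before sc CCl4 (40% in olive oil, 10 ml/kg); livers harvested 16 h later, PBS-washed, stored at −70 °C for RNA extraction and transcript quantification; n=5, two independent experiments.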

Mus musculus [2] = test: Reduction in SMAD3 mRNA expression level in liver of CCL4-induced acute liver damage in Balb/c mouse at 30 mg/kg, po qd for 7 days measured after 16 hrs post CCL4 challenge by qRT-PCR method; assay type: functional, organism-based; summary of the method: as §2
Mus musculus [3] = test: Reduction in SMAD2 mRNA expression level in liver of CCL4-induced acute liver damage in Balb/c mouse at 30 mg/kg, po qd for 7 days measured after 16 hrs post CCL4 challenge by qRT-PCR method; assay type: functional, organism-based; summary of the method: as §2
[4] = target: T1, Signal transducer and activator of transcription 3 (Homo sapiens, UniProt P40763); test: Inhibition of […] activation in human HeLa cells incubated […] for 16 hrs followed by compound addition measured after 4 hrs by luciferase reporter gene assay; assay type: cell-based
Summary of the method: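 NF-κB pathway in AD-293 or HeLa cells stimulated with 50 ng/mL TNF-α; compound treatment 4 h; luciferase activity read from cell extracts; EC50 derived.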

Mus musculus [5] = test: Hepatoprotective activity against CCL4-induced acute liver damage in Balb/c mouse assessed as increase in number of PCNA positive cells at 30 mg/kg, po qd for 7 days measured after 16 hrs post CCL4 challenge by hematoxylin staining based immunohistochemistry method; assay type: functional, organism-based
Summary of the method: (§3)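 Liver sections from mice dosed orally 30 mg/kg daily 7 days then sc CCl4, killed 16 h after; H2O2 block, goat serum/BSA/gelatin blocking 1 h RT, primary antibody (α-SMA, Ki67, PCNA or STAT3) 4 °C overnight, HRP secondary, DAB, hematoxylin counterstain; >30 fields at 400× quantified; n=5.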

Mus musculus [6] = test: Reduction in Col1a1 mRNA expression level in CCL4-induced acute liver damage in Balb/c mouse at 30 mg/kg, po qd for 7 days measured after 16 hrs post CCL4 challenge by qRT-PCR method; assay type: functional, organism-based; summary of the method: as §2
[7] = target: T1, Signal transducer and activator of transcription 3; test: Inhibition of […] activation in human AD293 cells incubated […] for 16 hrs followed by compound addition measured after 4 hrs by luciferase reporter gene assay; assay type: cell-based
Mus musculus [8] = test: Antifibrotic activity in CCL4-induced acute liver damage Balb/c mouse model assessed as decrease in alpha-SMA expression in areas surrounding blood vessels at 30 mg/kg, po qd for 7 days measured after 16 hrs post CCL4 challenge by masson trichome staining based assay; assay type: functional, organism-based; conditions: in the assay text read “immunohistochemistry” for “masson trichome staining based assay”; summary of the method: as §3
[9] = target: T1, Signal transducer and activator of transcription 3; test: Inhibition of IL-6 stimulated STAT3 activation in human AD293 cells incubated with IL-6 for 16 hrs followed by compound addition measured after 6 hrs by luciferase reporter gene assay; assay type: cell-based
Summary of the method: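 AD-293 cells stimulated with 2.5 μg/mL IL-6; compound treatment 6 h; luciferase activity read from cell extracts; EC50 derived.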

Mus musculus [10] = test: Hepatoprotective activity against CCL4-induced acute liver damage in Balb/c mouse assessed as increase in number of Ki67 positive cells at 30 mg/kg, po qd for 7 days measured after 16 hrs post CCL4 challenge by hematoxylin staining based immunohistochemistry method; assay type: functional, organism-based; summary of the method: as §3
Mus musculus [11] = test: In vivo inhibition of STAT3 expression level in CCL4-induced acute liver damage in Balb/c mouse assessed as decrease in nuclear STAT3 phosphorylation at 30 mg/kg, po qd for 7 days measured after 16 hrs post CCL4 challenge by hematoxylin staining based immunohistochemistry method; assay type: functional, organism-based; summary of the method: as §3
Mus musculus [12] = test: Antiinflammatory activity in CCL4-induced acute liver damage Balb/c mouse model assessed as decrease in serum TGF-beta levels at 30 mg/kg, po qd for 7 days measured after 16 hrs post CCL4 challenge; assay type: functional, organism-based
Summary of the method: (§4)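 BalB/C males dosed orally 30 mg/kg daily for 7 days, then sc CCl4 (40% in olive oil, 10 ml/kg); serum collected 16 h post-CCl4 after CO2 anaesthesia, stored at −70 °C until IL-6, MCP-1 or TGF-β analysis; n=5.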

Mus musculus [13] = test: Reduction in serum AST level in CCL4-induced acute liver damage in Balb/c mouse at 30 mg/kg, po qd for 7 days measured after 16 hrs post CCL4 challenge […]; assay type: functional, organism-based
Mus musculus [14] = test: Antiinflammatory activity in CCL4-induced acute liver damage Balb/c mouse model assessed as decrease in serum IL-6 levels at 30 mg/kg, po qd for 7 days measured after 16 hrs post CCL4 challenge; assay type: functional, organism-based; summary of the method: as §4
Mus musculus [15] = test: Antifibrotic activity in CCL4-induced acute liver damage Balb/c mouse model assessed as decrease in collagen deposition in liver at 30 mg/kg, po qd for 7 days measured after 16 hrs post CCL4 challenge by masson trichome staining based assay; assay type: functional, organism-based
Summary of the method: (§5)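 Male BalB/C mice given oral 30 mg/kg daily for 7 days, then sc CCl4 (40% in olive oil, 10 ml/kg); sacrificed 16 h later; livers fixed in 10% formaldehyde, paraffin sections stained with H&E or Masson's trichrome, light microscopy, ≥3 sections per liver; n=5, two experiments.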

[16] = target: T1, Signal transducer and activator of transcription 3; test: Inhibition of IFNgamma-stimulated STAT3 phosphorylation at Tyr705 residues in human AD293 cell lysates incubated with IFNgamma followed by compound addition at 10 uM by Western blot analysis
Summary of the method: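 AD-293 cells treated with 1 μg/mL IFN-γ alone or with compounds at 10 μM; phospho- and total STAT1 and STAT3 assessed by western blot; representative of at least three independent experiments.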

Mus musculus [17] = test: Reduction in Col3a1 mRNA expression level in CCL4-induced acute liver damage in Balb/c mouse at 30 mg/kg, po qd for 7 days measured after 16 hrs post CCL4 challenge by qRT-PCR method; assay type: functional, organism-based; summary of the method: as §2
Mus musculus [18] = test: Hepatoprotective activity against CCL4-induced acute liver damage in Balb/c mouse assessed as decrease in number of necrotic cells at 30 mg/kg, po qd for 7 days measured after 16 hrs post CCL4 challenge by hematoxylin-eosin staining based light microscopy; assay type: functional, organism-based; summary of the method: as §5
Mus musculus [19] = test: Reduction in MMP10 mRNA expression level in CCL4-induced acute liver damage in Balb/c mouse at 30 mg/kg, po qd for 7 days measured after 16 hrs post CCL4 challenge by qRT-PCR method; assay type: functional, organism-based; summary of the method: as §2
Mus musculus [20] = test: Reduction in MMP13 mRNA expression level in CCL4-induced acute liver damage in Balb/c mouse at 30 mg/kg, po qd for 7 days measured after 16 hrs post CCL4 challenge by qRT-PCR method; assay type: functional, organism-based; summary of the method: as §2
AD293 = test: Cytotoxicity against human AD293 cells; assay type: cell-based; conditions: ad293; summary of the method: as §1

T1 sequence (P40763 whole entry): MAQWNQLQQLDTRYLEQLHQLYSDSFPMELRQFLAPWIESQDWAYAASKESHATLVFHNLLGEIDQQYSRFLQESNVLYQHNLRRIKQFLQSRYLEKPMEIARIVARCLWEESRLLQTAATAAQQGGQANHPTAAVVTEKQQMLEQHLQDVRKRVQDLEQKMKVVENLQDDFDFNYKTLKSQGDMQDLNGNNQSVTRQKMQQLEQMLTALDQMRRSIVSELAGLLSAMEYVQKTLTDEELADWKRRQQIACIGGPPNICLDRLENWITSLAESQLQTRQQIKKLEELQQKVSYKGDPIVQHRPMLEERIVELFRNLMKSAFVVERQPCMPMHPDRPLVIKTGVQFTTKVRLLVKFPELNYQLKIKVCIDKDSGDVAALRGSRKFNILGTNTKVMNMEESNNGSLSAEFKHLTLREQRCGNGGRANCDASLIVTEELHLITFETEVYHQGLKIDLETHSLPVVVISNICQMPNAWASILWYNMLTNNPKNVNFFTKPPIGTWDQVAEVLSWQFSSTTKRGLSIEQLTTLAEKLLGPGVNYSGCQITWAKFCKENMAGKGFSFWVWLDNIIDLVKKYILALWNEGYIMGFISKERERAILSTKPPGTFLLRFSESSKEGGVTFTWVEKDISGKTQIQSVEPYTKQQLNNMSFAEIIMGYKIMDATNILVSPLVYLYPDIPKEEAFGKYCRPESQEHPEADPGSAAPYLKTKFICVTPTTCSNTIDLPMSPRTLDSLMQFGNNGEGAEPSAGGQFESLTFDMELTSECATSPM

EC50 [4]: > 10 µM
EC50 [7]: > 10 µM
EC50 [9]: 3.95 µM
inhibition [16]: > 50%
Compound: CC(C)(C)[Si](C)(C)O[C@@H]1COC(=O)/C1=C/C[C@@H]1[C@]2(CC[C@H]3[C@@]1(C)CCC(=O)[C@@]3(C)CO)CO2
CC10 (HeLa): > 10 µM
Activity (Mus musculus [1]): inactive
Activity (Mus musculus [2]): inactive
Activity (Mus musculus [3]): inactive
Activity (Mus musculus [5]): Active
Activity (Mus musculus [6]): inactive
Activity (Mus musculus [8]): Active
Activity (Mus musculus [10]): Active
inhibition (Mus musculus [11]): Active
Activity (Mus musculus [12]): Active
Activity (Mus musculus [13]): inactive
Activity (Mus musculus [14]): Active
Activity (Mus musculus [15]): Active
Activity (Mus musculus [17]): inactive
Activity (Mus musculus [18]): Active
Activity (Mus musculus [19]): Active
Activity (Mus musculus [20]): Active
CC10 (AD293): > 10 µM
